# From ChEMBL document CHEMBL3758119, “Functionalized imidazolium and benzimidazolium salts as paraoxonase 1 inhibitors: Synthesis, characterization and molecular docking studies” (Bioorg Med Chem, 2016)
# Target: T1, Serum paraoxonase/arylesterase 1 (Homo sapiens, UniProt P27169)
# Test: Inhibition of human serum PON1 using paraoxon as substrate by spectrophotometric analysis
# Conditions: not given; call rule not given here
# Outline: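 PON1 purified from human serum (ammonium sulphate precipitation, then hydrophobic interaction chromatography; stored with 2 mM CaCl2). Paraoxon 2 mM final; p-nitrophenol release followed at 412 nm for 2 min at 37 °C. Five inhibitor concentrations tested. Activity without compound taken as 100%. Measured in duplicate and corrected for non-enzymatic hydrolysis. IC50 read from activity-percentage graphs.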
# T1 sequence (P27169 whole entry): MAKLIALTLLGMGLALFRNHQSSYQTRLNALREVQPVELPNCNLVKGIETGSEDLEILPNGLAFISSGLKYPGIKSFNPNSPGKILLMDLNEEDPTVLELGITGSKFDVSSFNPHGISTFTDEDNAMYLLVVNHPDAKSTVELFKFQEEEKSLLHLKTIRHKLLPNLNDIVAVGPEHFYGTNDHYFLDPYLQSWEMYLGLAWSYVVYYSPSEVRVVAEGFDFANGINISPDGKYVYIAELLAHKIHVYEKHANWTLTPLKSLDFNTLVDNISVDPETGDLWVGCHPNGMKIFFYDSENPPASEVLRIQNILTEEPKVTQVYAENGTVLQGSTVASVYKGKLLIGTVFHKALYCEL
row,Compound,IC50
1,Cc1n(C)cc[n+]1Cn1nnc2ccccc21.[Cl-],Not Active
2,COc1cc(C[n+]2cn(Cn3nnc4ccccc43)c3ccccc32)cc(OC)c1OC.[Cl-],Not Active
3,Cn1cc[n+](Cn2nnc3ccccc32)c1.[Cl-],Not Active
4,CCCCn1cc[n+](Cn2nnc3ccccc32)c1.[Cl-],Not Active
5,[Cl-].c1ccc2c(c1)nnn2Cn1c[n+](Cn2nnc3ccccc32)c2ccccc21,Not Active

# Same assay, conditions: read-out: IC50
row,Compound,IC50 [µM]
1,Cc1cc(C)c2c(CCl)cc(=O)oc2c1,31.4
2,c1ccc(C[n+]2cn(Cn3nnc4ccccc43)c3ccccc32)cc1,2060
3,c1ccc2c(c1)ncn2Cn1nnc2ccccc21,564
4,CC(C)(C)c1ccc2oc(=O)cc(CCl)c2c1,40
5,Cc1n(C)cc[n+]1Cc1nc2ccccc2[nH]1,626
6,Cn1cc[n+](Cc2nc3ccccc3[nH]2)c1,19
7,Cc1ccc2c(C[n+]3cn(Cn4nnc5ccccc54)c4ccccc43)cc(=O)oc2c1C,237
8,CCCCn1cc[n+](Cc2cc(=O)oc3cc(C)cc(C)c23)c1,6.37
9,Cc1ccc2c(CCl)cc(=O)oc2c1C,21.4
10,O=C1COc2ccc(C(=O)C[n+]3cn(Cn4nnc5ccccc54)c4ccccc43)cc2N1,8.76
11,Cc1cc(C)c2c(C[n+]3ccn(C)c3C)cc(=O)oc2c1,317
12,CCCCn1cc[n+](Cc2nc3ccccc3[nH]2)c1,29
13,CC(C)(C)c1ccc2oc(=O)cc(C[n+]3cn(Cn4nnc5ccccc54)c4ccccc43)c2c1,627
14,Cc1cc(C)c2c(C[n+]3ccn(C)c3)cc(=O)oc2c1,23.7
15,Cc1ccc(-c2cc3cc(O)c(O)cc3oc2=O)cc1,3
16,CCCC[n+]1cn(Cn2nnc3ccccc32)c2ccccc21,3330

# Target: T1, Serum paraoxonase/arylesterase 1
# Test: Competitive inhibition of human serum PON1 using paraoxon as substrate by Lineweaver-Burk plot analysis
# Conditions: not given
# Outline: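 Human serum PON1 purified by ammonium sulphate precipitation (60–80%) and hydrophobic interaction chromatography, stored with 2 mM CaCl2. Paraoxon hydrolysis followed by p-nitrophenol appearance at 412 nm for 2 min at 37 °C, pH 8.00. Eight paraoxon concentrations (0.5–1.2 mM) run at two inhibitor concentrations (6.7 µM and 4.7 µM). Readings taken in duplicate and corrected for non-enzymatic hydrolysis. Ki and inhibition type taken from Lineweaver–Burk plots.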
row,Compound,Ki [nM]
1,CCCCn1cc[n+](Cc2cc(=O)oc3cc(C)cc(C)c23)c1,2390
